Screens deposited in PubChem BioAssay by several laboratories.
The list is not random: actives were taken first. Their share in the collection is about 1.6%.
ABCB1 block – ABCB1 efflux pump inhibitors, primary screen, cell-based, multiplex, flow cytometry, ABCG2 counter-screen. CCRF-Adr cells, JC-1 efflux. inhibition, % at 6.6 µM. 190,000 tested, 0.067% active. AID 1326, 2008; in the data active = inhibition above about 40%;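 note: 0% = vehicle and 100% = reference inhibitor; higher value means more JC-1 retained so stronger ABCB1 efflux block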
ABCG2 inh – ABCG2 efflux pump inhibitors, primary screen, multiplex with ABCB1, IgMXP3 cells, flow cytometry; Broad substrate specificity ATP-binding cassette transporter ABCG2 (Homo sapiens), Q9UNQ0; JC-1 efflux; inhibition, % at 6.6 µM; 190,000 tested, 0.1% active; AID 1325, 2008;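 active = inhibition above 80%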;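 note: 0% = DMSO and 100% = nicardipine control wells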
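Assay system – ABCG2 IgMXP3 and barcoded ABCB1 CCRF-Adr cell mix · Input – 3 million cells/mL in well · Reagent – JC-1 fluorescent substrate · Compound – single test compound dose, 6.6 µM final · Timing – 10 min exposure at 25 °C with rotation, no wash · Detection – flow cytometry of retained JC-1 fluorescence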
Efa HMGR inh – inhibitors of E. faecalis class II HMGR, primary screen, biochemical, Enterococcus faecalis; purified E. faecalis HMGR, NADPH absorbance 340 nm kinetic; HMG-CoA reductase (Enterococcus faecalis, mvaE); inhibition, % at 10 µM; 190,000 tested, 0.41% active; AID 1066, 2008;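 active = inhibition above a set limit, the median over all tested compounds plus 3 SD, cut at about 9.5% in these data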;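 note: enzyme runs in reverse so mevalonate oxidation gives rising NADPH absorbance; 0% = complete reaction with DMSO and 100% = background rate lacking mevalonate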
Diaphorase act – compounds boosting diaphorase resazurin reduction – biochemical, uHTS, resorufin fluorescence, counter-screen for diaphorase-coupled primary assays, primary screen; Diaphorase/resazurin coupled assay, 16 min; active compounds read high; 1 = vehicle wells, 0 = NADH-free wells; 190,000 tested, 0.005% active; activation factor at 20 µM;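 active = diaphorase activity raised at least twofold by the compound at 20 µM; inactive = activation factor below 2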
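Test system: Clostridium kluyveri diaphorase, purified enzyme; input: enzyme 0.07 U/mL final; buffer or medium: 50 mM HEPES pH 7.4 with 4.542 mM MgCl2, 0.005% Tween 20; also added: 0.114 mM NADH and 0.1 mM resazurin, final amounts; schedule: 16 min enzyme reaction, ambient temperature; technique: fluorescence of resorufin, 544 nm excitation, 590 nm emission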
Diaph inh CS – diaphorase inhibitors and chemical oxidizers, primary screen, counter-screen for diaphorase-coupled primary assays, biochemical, uHTS, resorufin fluorescence; diaphorase resazurin-to-resorufin fluorescence, NADH, 16 min; bacterial (C. kluyveri) enzyme, not human; inhibition, % at 20 µM; 190,000 tested, 0.69% active;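 active = primary screen inhibition at 20 µM above a set limit, cut at about 50% in these data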;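 note: plate controls were DMSO with full reaction for no effect and wells lacking NADH for full effect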
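System: Bacterial diaphorase enzyme (C. kluyveri) | Incubation: 16-min room-temperature incubation before reading | Benchmarks: No-NADH positive control and DMSO neutral control | Measured by: Resorufin fluorescence 544/590 nm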
p47phox inh – p47phox/p22phox peptide binding inhibitors, primary screen, biochemical, uHTS, NADPH oxidase regulatory subunit. Neutrophil cytosol factor 1 (Homo sapiens), P14598. fluorescence polarization, 2 h. inhibition, % at 24.7 µM. 220,000 tested, 0.53% active. AID 1274, 2008;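 active = inhibition above about 30%, limit read from the data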;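 note: 0% = p47phox with labelled peptide and 100% = labelled peptide alone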
Target sequence (P14598 whole entry, looked up): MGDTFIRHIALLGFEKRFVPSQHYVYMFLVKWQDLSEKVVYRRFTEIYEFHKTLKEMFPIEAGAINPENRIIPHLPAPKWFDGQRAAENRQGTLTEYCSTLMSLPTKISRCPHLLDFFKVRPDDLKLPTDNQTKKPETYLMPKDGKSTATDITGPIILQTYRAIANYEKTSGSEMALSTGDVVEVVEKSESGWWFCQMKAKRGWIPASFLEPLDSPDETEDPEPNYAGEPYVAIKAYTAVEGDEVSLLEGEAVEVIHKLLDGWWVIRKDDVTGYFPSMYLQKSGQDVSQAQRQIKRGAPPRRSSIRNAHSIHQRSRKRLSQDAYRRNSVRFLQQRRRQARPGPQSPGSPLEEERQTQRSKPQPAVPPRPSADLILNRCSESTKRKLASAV
* = called active by the depositor.

For CCOC(=O)c1sc(N)c(C(N)=O)c1C the results were ABCB1 block 0.2, ABCG2 inh 0.8, Efa HMGR inh -0.8, Diaphorase act 1, Diaph inh CS 1.3 and p47phox inh 30.1*.
`CC(=O)Nc1ccc(Cc2nc3ccccc3[nH]2)cc1` gave ABCB1 block 0.4, ABCG2 inh 2.5, Efa HMGR inh 16.1*, Diaphorase act 0.9, Diaph inh CS 6.3 and p47phox inh -2.1.
COc1cc(-c2cc(=O)c3c(O)cc(O)cc3o2)ccc1O was read as ABCB1 block 0.9, ABCG2 inh 5.4, Efa HMGR inh -5.1, Diaphorase act 0.7, Diaph inh CS 32.2 and p47phox inh -29.9.
CCC1=NN2C(=N)/C(=C\c3ccc(SCc4ccco4)o3)C(=O)N=C2S1 was read as ABCB1 block 0.1, ABCG2 inh -0.5, Efa HMGR inh 1.0, Diaphorase act 0.4, Diaph inh CS 55.5* and p47phox inh -152.2.
For CCOC(=O)c1oc2nc(C(C)C)c3c(c2c1N)CC(C)(C)OC3 the results were ABCB1 block 0.1, ABCG2 inh -1.1, Efa HMGR inh 0.4, Diaphorase act 0.3, Diaph inh CS 68.2* and p47phox inh -223.8.
Cc1ccc(-c2csc3nnc(SCC(=O)Nc4nsc(-c5ccccc5)n4)n23)cc1 was read as ABCB1 block 8.2, ABCG2 inh 27.4, Efa HMGR inh -1.3, Diaphorase act 0.7, Diaph inh CS 30.2 and p47phox inh -4.0.
For N=c1c(C(=O)NCc2ccco2)cc2c(=O)n3ccccc3nc2n1Cc1ccc(Cl)cc1 the results were ABCB1 block 1.6, ABCG2 inh 5.7, Efa HMGR inh 1.8, Diaphorase act 0.9 and Diaph inh CS 11.2.
`Cn1cnnc1Sc1ccc(C(=O)OCC(=O)NC2CC2)cc1[N+](=O)[O-]` gave ABCB1 block -2.2, ABCG2 inh -6.8, Efa HMGR inh 15.5*, Diaphorase act 1.1, Diaph inh CS -12.9 and p47phox inh -0.5.
Screening COc1ccc(C(=O)NCCn2cc(SCC(=O)Nc3cc(C)on3)c3ccccc32)cc1OC returned ABCB1 block 1.2, ABCG2 inh 3.6, Efa HMGR inh -1.6, Diaphorase act 0.9, Diaph inh CS 9.0 and p47phox inh 2.4.
Screening Clc1ccc(C2[C@H]3CN(Cc4ccc(-c5ccccc5)cc4)[C@H](c4ccccc4)C34CC2(c2cccnc2)C4)cn1 (stereo partly specified) returned p47phox inh -25.3.
For CCOc1ccc(NC(=O)CN2C(=O)/C(=C3\SC(=S)N(C4CCS(=O)(=O)C4)C3=O)c3ccccc32)cc1 (stereo unspecified) the results were p47phox inh 63.0*.
For CCCCNc1ccc(C(CC(N)=O)NC(=O)c2ccccc2)cc1[N+](=O)[O-] (stereo unspecified) the results were p47phox inh -6.1.
For CCN1/C(=C/c2ccc3cc(C)ccc3[n+]2C)Sc2ccc3sccc3c21 the results were ABCB1 block 0.8, ABCG2 inh 2.5, Efa HMGR inh -2.4 and p47phox inh -242.9.
Screening N=c1c(C(=O)NCc2ccc(F)cc2)cc2c(=O)n3ccccc3nc2n1Cc1ccco1 returned ABCB1 block 1.1, ABCG2 inh -1.4, Efa HMGR inh -3.1, Diaphorase act 0.5, Diaph inh CS 51.2* and p47phox inh 16.9.
For C=CCn1c(SCC(=O)c2ccc(O)c(O)c2)nnc1-c1ccccc1OC the results were ABCB1 block -0.4, ABCG2 inh -1.5, Efa HMGR inh -0.9, Diaphorase act 0.4, Diaph inh CS 64.0* and p47phox inh -6.4.
CCN(CC)c1cc(C)c(C#N)c2nc3ccccc3n12 was read as p47phox inh -18.9.
Screening COc1ccc(-c2cn[nH]c2-c2ccc(OCc3ccc([N+](=O)[O-])cc3)cc2O)cc1 returned ABCB1 block 0.6, ABCG2 inh 26.4, Efa HMGR inh -1.8, Diaphorase act 0.9, Diaph inh CS 5.3 and p47phox inh 34.9*.
For C=CCn1c(SCC(=O)c2ccc(O)c(O)c2)nnc1-c1cccnc1 the results were p47phox inh 3.1.
Oc1cccc(/C=N/NC(=S)Nc2cccnc2)c1O was read as ABCB1 block -1.2, ABCG2 inh -10.8, Efa HMGR inh -1.8, Diaphorase act 0.4, Diaph inh CS 59.9* and p47phox inh -7.7.
For COCCN1C(=O)c2oc3ccccc3c(=O)c2C1c1ccc(C(=O)OC)cc1 (stereo unspecified) the results were ABCB1 block 1.6, ABCG2 inh 0.0, Efa HMGR inh 1.4, Diaphorase act 1, Diaph inh CS 2.6 and p47phox inh -4.1.
For COC(=O)c1c(C(=O)OC)c(C)n(Cc2ccco2)c1C the results were ABCB1 block 1.5, ABCG2 inh 5.3, Efa HMGR inh -4.8, Diaphorase act 0.9, Diaph inh CS 7.4 and p47phox inh -11.1.
Cn1c(NCCc2ccccc2)cc(=O)n(C)c1=O was read as ABCB1 block 0.2, ABCG2 inh 1.2, Efa HMGR inh -8.3, Diaphorase act 0.9, Diaph inh CS 5.5 and p47phox inh -9.8.
Cc1ccc(-n2c(=S)[nH]c3c(oc4ccccc43)c2=O)cc1 was read as ABCB1 block -1.0, ABCG2 inh -4.8, Efa HMGR inh -7.2, Diaphorase act 0.3, Diaph inh CS 65.5* and p47phox inh -3.1.
`Cn1c(C(C#N)C2=C(Cl)C(=O)N(c3ccccc3)C2=O)nc2ccccc21` (stereo unspecified) gave ABCB1 block 2.4, ABCG2 inh 3.3, Efa HMGR inh 0.3, Diaphorase act 0.5, Diaph inh CS 45.6 and p47phox inh 47.8*.
For O=C(Nc1ccc(N2CCN(C(=O)c3cccs3)CC2)c(Cl)c1)c1cccnc1 the results were ABCB1 block 0.3, ABCG2 inh 1.8, Efa HMGR inh 11.0*, Diaphorase act 0.9, Diaph inh CS 11.1 and p47phox inh -0.2.
O=C(Cc1n[nH]c(=O)c2ccccc12)NCc1ccc(Cl)cc1 was read as p47phox inh 3.9.
O=C1NC(=S)S/C1=C\c1ccc(SCc2ccco2)o1 was read as ABCB1 block 0.0, ABCG2 inh -2.0, Efa HMGR inh 12.5*, Diaphorase act 0.2, Diaph inh CS 80.9* and p47phox inh -80.0.
